Measured values from ChEMBL document CHEMBL1629527, “In vitro antifungal activities of bis(alkylpyridinium)alkane compounds against pathogenic yeasts and molds” (Antimicrob Agents Chemother, 2010).

Experiments:
Candida albicans [1] = test: Antifungal activity against Candida albicans after 48 to 72 hrs; format: functional; conditions: for MFC: Candida albicans
Outline: (§1)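 MFC: after the MIC read, 30-μl aliquots from each well without visible growth were plated onto Sabouraud dextrose agar and incubated at 35°C. Reading was at 48–72 h for yeasts and up to 7 days for molds. MFC was the lowest concentration with no colonies.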

Candida dubliniensis = test: Antifungal activity against Candida dubliniensis after 48 to 72 hrs; format: functional; conditions: for MFC: Candida dubliniensis; outline: as §1
[2] = system: Meyerozyma guilliermondii; test: Antifungal activity against Candida guilliermondii after 48 to 72 hrs; format: functional; conditions: for MFC: Meyerozyma guilliermondii; outline: as §1
Clavispora lusitaniae [3] = test: Antifungal activity against Candida lusitaniae after 48 to 72 hrs; format: functional; conditions: for MFC: Clavispora lusitaniae; outline: as §1
Cryptococcus neoformans = test: Antifungal activity against Cryptococcus neoformans after 48 to 72 hrs; format: functional; conditions: for MFC: Cryptococcus neoformans; outline: as §1
[4] = Toxicity against human erythrocytes assessed as hemolysis; format: cell-based, Erythrocyte
Exophiala spinifera = test: Antifungal activity against Exophiala spinifera 03-200803 after 48 to 72 hrs; format: functional
Outline: (§2)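 CLSI M38-A2 broth microdilution for molds in RPMI 1640 with L-glutamine and no bicarbonate, buffered with 0.165 M MOPS to pH 7.0. Compounds were dissolved in water and tested at 0.175–87.5 μM final, 35°C, up to 7 days. MIC was read visually as 100% inhibition versus growth control. For MFC, clear wells were plated on SDA and the lowest concentration with no colonies taken. Each isolate was run in duplicate, two independent experiments.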

Rhizopus arrhizus = test: Antifungal activity against Rhizopus oryzae 05-203111 after 48 to 72 hrs; format: functional
Outline: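 After the broth microdilution MIC read, suspension from every well without visible growth was plated onto Sabouraud dextrose agar and incubated at 35°C, up to 7 days for molds. MFC was taken as the lowest drug concentration with no colonies.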

Candida tropicalis = test: Antifungal activity against Candida tropicalis 04-202361 after 48 to 72 hrs; format: functional
Outline: (§3)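 CLSI M27-A3 broth microdilution for yeasts in RPMI 1640 with L-glutamine and no bicarbonate, buffered with 0.165 M MOPS to pH 7.0. Compounds were dissolved in water and tested at 0.175–87.5 μM final, 35°C. MIC was read visually at 24–72 h as 100% inhibition versus growth control. For MFC, 30 μl from clear wells went onto SDA at 35°C for 48–72 h, reading the lowest concentration without colonies. Duplicates, two independent runs.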

Aspergillus fumigatus [5] = test: Antifungal activity against Aspergillus fumigatus ATCC 204305 after 48 to 72 hrs; format: functional; outline: as §2
Aspergillus flavus = test: Antifungal activity against Aspergillus flavus 05-203758 after 48 to 72 hrs; format: functional; outline: as §2
Lomentospora prolificans [6] = test: Antifungal activity against Scedosporium prolificans 05-203060 after 48 to 72 hrs; format: functional; outline: as §2
Candida parapsilosis [7] = test: Antifungal activity against Candida parapsilosis 04-202398 after 48 to 72 hrs; format: functional; conditions: Lodderomyces parapsilosis; outline: as §3
Lomentospora prolificans [8] = test: Antifungal activity against Scedosporium prolificans 05-203060 after 24 to 72 hrs by broth microdilution method; format: functional
Outline: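 Mold isolates subcultured on potato dextrose agar, then tested by CLSI M38-A2 broth microdilution in RPMI 1640 (L-glutamine, no bicarbonate) buffered to pH 7.0 with 0.165 M MOPS. Compounds were dissolved in water and tested at a final 0.175–87.5 μM. Plates were incubated at 35°C. MIC was read visually as the lowest concentration giving 100% inhibition versus the growth control. Each isolate was run in duplicate in two independent experiments.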

Aspergillus fumigatus [9] = test: Antifungal activity against Aspergillus fumigatus ATCC 204305 after 24 to 72 hrs by broth microdilution method; format: functional
Outline: (§4)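 Broth microdilution MIC per CLSI M27-A3 (yeasts) or M38-A2 (molds). RPMI 1640 with L-glutamine, without bicarbonate, buffered to pH 7.0 with 0.165 M MOPS. Final test range for the compounds was 0.175–87.5 μM. Incubation at 35°C with visual reading at 24–72 h. MIC was the lowest concentration giving 100% inhibition versus the growth control (azoles 50% or 100%, by organism). Each isolate was run in duplicate in two independent experiments.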

Pichia kudriavzevii [10] = test: Antifungal activity against Candida krusei ATCC 6258 after 24 to 72 hrs by broth microdilution method; format: functional; outline: as §4
Candida albicans [11] = test: Antifungal activity against Candida albicans ATCC 90028 after 24 to 72 hrs by broth microdilution method; format: functional; outline: as §4
Clavispora lusitaniae [12] = test: Antifungal activity against Candida lusitaniae after 24 to 72 hrs by broth microdilution method; format: functional; outline: as §4
Nakaseomyces glabratus = test: Antifungal activity against Candida glabrata 04-202345 after 48 to 72 hrs; format: functional; outline: as §1
[13] = Antifungal activity against Exophiala jeanselmei 03-200268 after 24 to 72 hrs by broth microdilution method; format: functional; outline: as §4
Candida albicans [14] = test: Antifungal activity against Candida albicans ATCC 90028 after 48 to 72 hrs; format: functional; outline: as §1
Candida albicans [15] = test: Antifungal activity against Candida albicans ATCC 10231 after 48 to 72 hrs; format: functional; outline: as §1
Pichia kudriavzevii [16] = test: Antifungal activity against Candida krusei ATCC 6258 after 48 to 72 hrs; format: functional; outline: as §1
Candida parapsilosis [17] = test: Antifungal activity against Candida parapsilosis ATCC 22019 after 48 to 72 hrs; format: functional; conditions: Lodderomyces parapsilosis; outline: as §1
Pichia kudriavzevii [18] = test: Antifungal activity against Candida krusei ATCC 9258 after 24 to 72 hrs by broth microdilution method; format: functional; outline: as §4
Aspergillus fumigatus [19] = test: Antifungal activity against Aspergillus fumigatus 05-203114 after 48 to 72 hrs; format: functional; outline: as §2
[20] = system: Cunninghamella bertholletiae; test: Antifungal activity against Cunninghamella bertholletiae 99-12187 after 48 to 72 hrs; format: functional; conditions: in the assay text read “for up to 7 days” for “after 48 to 72 hrs”; outline: as §1
[21] = Antifungal activity against Exophiala jeanselmei 03-200268 after 48 to 72 hrs; format: functional; outline: as §2
Aspergillus terreus = test: Antifungal activity against Aspergillus terreus 05-202844 after 48 to 72 hrs; format: functional; outline: as §1
Pichia kudriavzevii [22] = test: Antifungal activity against Candida krusei […] after 48 to 72 hrs; format: functional; outline: as §1

CCCCCc1cc[n+](CCCCCCCCCCCC[n+]2ccc(CCCCC)c(C)c2)cc1C.[Cl-].[Cl-]
MFC50 (Candida albicans [1]): 1.56 µg/mL
MFC90 (Candida albicans [1]): 1.56 µg/mL
MFC (Candida albicans [1]): 0.79 µg/mL
MFC50 (Candida dubliniensis): 0.79 µg/mL
MFC90 (Candida dubliniensis): 1.56 µg/mL
MFC (Candida dubliniensis): 0.79 µg/mL
MFC50 [2]: 0.79 µg/mL
MFC90 [2]: 1.56 µg/mL
MFC [2]: 0.39 µg/mL
MFC50 (Clavispora lusitaniae [3]): 3.11 µg/mL
MFC90 (Clavispora lusitaniae [3]): 6.22 µg/mL
MFC (Clavispora lusitaniae [3]): 1.56 µg/mL
MFC50 (Cryptococcus neoformans): 0.79 µg/mL
MFC90 (Cryptococcus neoformans): 12.45 µg/mL
MFC (Cryptococcus neoformans): 0.79 µg/mL
HC50 [4]: > 129 µM
IC50 [4]: > 48 µM
MFC (Exophiala spinifera): 1.58 µg/mL
MFC (Rhizopus arrhizus): 6.3 µg/mL
MFC (Candida tropicalis): 1.58 µg/mL
MFC (Aspergillus fumigatus [5]): 50.7 µg/mL
MFC (Aspergillus flavus): 50.7 µg/mL
MFC (Lomentospora prolificans [6]): 6.83 µg/mL
MFC (Candida parapsilosis [7]): 50.7 µg/mL
MIC (Lomentospora prolificans [8]): 1.58 µg/mL
MIC (Aspergillus fumigatus [9]): 25.3 µg/mL
MIC (Pichia kudriavzevii [10]): 6.3 µg/mL
MIC (Candida albicans [11]): 1.58 µg/mL
MIC (Clavispora lusitaniae [12]): 2.71 µg/mL
MIC50 (Clavispora lusitaniae [12]): 3.11 µg/mL
MIC90 (Clavispora lusitaniae [12]): 3.11 µg/mL
MFC (Nakaseomyces glabratus): 3.2 µg/mL
MIC [13]: 1.58 µg/mL

C=CCCCc1cc[n+](CCCCCCCCCCCC[n+]2ccc(CCCC=C)cc2)cc1.[Cl-].[Cl-]
MFC50 (Candida albicans [1]): 1.47 µg/mL
MFC90 (Candida albicans [1]): 1.47 µg/mL
MFC (Candida albicans [1]): 0.75 µg/mL
MFC50 (Candida dubliniensis): 2.93 µg/mL
MFC90 (Candida dubliniensis): 2.93 µg/mL
MFC (Candida dubliniensis): 1.47 µg/mL
MFC50 [2]: 1.47 µg/mL
MFC90 [2]: 5.87 µg/mL
MFC [2]: 0.75 µg/mL
MFC50 (Clavispora lusitaniae [3]): 2.93 µg/mL
MFC90 (Clavispora lusitaniae [3]): 5.87 µg/mL
MFC (Clavispora lusitaniae [3]): 1.47 µg/mL
MFC50 (Cryptococcus neoformans): 5.87 µg/mL
MFC90 (Cryptococcus neoformans): 11.74 µg/mL
MFC (Cryptococcus neoformans): 2.94 µg/mL
HC50 [4]: > 129 µM
IC50 [4]: > 48 µM
MFC (Rhizopus arrhizus): 23.7 µg/mL
MFC (Candida tropicalis): 5.9 µg/mL
MFC (Candida albicans [14]): 2.96 µg/mL
MFC (Candida albicans [15]): 5.9 µg/mL
MFC (Pichia kudriavzevii [16]): 11.8 µg/mL
MFC (Candida parapsilosis [17]): 2.96 µg/mL
MIC (Lomentospora prolificans [8]): 1.48 µg/mL
MIC (Aspergillus fumigatus [9]): > 47.3 µg/mL
MIC (Pichia kudriavzevii [18]): 11.8 µg/mL
MIC (Pichia kudriavzevii [10]): 5.9 µg/mL
MIC (Candida albicans [11]): 1.48 µg/mL
MIC (Clavispora lusitaniae [12]): 2.74 µg/mL
MIC50 (Clavispora lusitaniae [12]): 2.93 µg/mL
MIC90 (Clavispora lusitaniae [12]): 2.93 µg/mL
MFC (Nakaseomyces glabratus): 3 µg/mL
MIC [13]: 5.9 µg/mL

CCCCCCc1cc[n+](CCCCCCCCCCCC[n+]2ccc(CCCCCC)cc2)cc1.[Cl-].[Cl-]
MFC50 (Candida albicans [1]): 1.56 µg/mL
MFC90 (Candida albicans [1]): 1.56 µg/mL
MFC (Candida albicans [1]): 1.56 µg/mL
MFC50 (Candida dubliniensis): 0.79 µg/mL
MFC90 (Candida dubliniensis): 0.79 µg/mL
MFC (Candida dubliniensis): 0.79 µg/mL
MFC50 [2]: 0.79 µg/mL
MFC90 [2]: 1.56 µg/mL
MFC [2]: 0.39 µg/mL
MFC50 (Clavispora lusitaniae [3]): 0.79 µg/mL
MFC90 (Clavispora lusitaniae [3]): 6.22 µg/mL
MFC (Clavispora lusitaniae [3]): 0.79 µg/mL
MFC50 (Cryptococcus neoformans): 0.79 µg/mL
MFC90 (Cryptococcus neoformans): 12.45 µg/mL
MFC (Cryptococcus neoformans): 0.79 µg/mL
HC50 [4]: > 129 µM
IC50 [4]: > 48 µM
MFC (Aspergillus fumigatus [5]): 50.7 µg/mL
MFC (Aspergillus fumigatus [19]): 50.7 µg/mL
MFC [20]: 25.3 µg/mL
MFC (Candida parapsilosis [7]): 50.7 µg/mL
MIC (Lomentospora prolificans [8]): 25.3 µg/mL
MIC (Aspergillus fumigatus [9]): 12.7 µg/mL
MIC (Pichia kudriavzevii [10]): 3.2 µg/mL
MIC (Candida albicans [11]): 0.79 µg/mL
MIC (Clavispora lusitaniae [12]): 1.04 µg/mL
MIC50 (Clavispora lusitaniae [12]): 0.79 µg/mL
MIC90 (Clavispora lusitaniae [12]): 1.56 µg/mL
MIC [13]: 0.79 µg/mL

CCCCCc1cc[n+](CCCCCCCCCCCC[n+]2ccc(CCCCC)cc2)cc1.[Cl-].[Cl-]
MFC50 (Candida albicans [1]): 1.48 µg/mL
MFC90 (Candida albicans [1]): 1.48 µg/mL
MFC (Candida albicans [1]): 0.75 µg/mL
MFC50 (Candida dubliniensis): 0.75 µg/mL
MFC90 (Candida dubliniensis): 1.48 µg/mL
MFC (Candida dubliniensis): 0.75 µg/mL
MFC50 [2]: 0.75 µg/mL
MFC90 [2]: 0.75 µg/mL
MFC [2]: 0.38 µg/mL
MFC50 (Clavispora lusitaniae [3]): 1.48 µg/mL
MFC90 (Clavispora lusitaniae [3]): 1.48 µg/mL
MFC (Clavispora lusitaniae [3]): 0.75 µg/mL
MFC50 (Cryptococcus neoformans): 1.48 µg/mL
MFC90 (Cryptococcus neoformans): 47 µg/mL
MFC (Cryptococcus neoformans): 1.48 µg/mL
HC50 [4]: > 129 µM
IC50 [4]: > 48 µM
MFC [21]: 2.96 µg/mL
MFC (Rhizopus arrhizus): 5.9 µg/mL
MFC (Aspergillus terreus): 11.8 µg/mL
MFC (Lomentospora prolificans [6]): 2.96 µg/mL
MFC (Pichia kudriavzevii [16]): 11.8 µg/mL
MFC (Pichia kudriavzevii [22]): 11.8 µg/mL
MFC (Candida parapsilosis [17]): 1.48 µg/mL
MIC (Lomentospora prolificans [8]): 1.48 µg/mL
MIC (Aspergillus fumigatus [9]): 47.3 µg/mL
MIC (Pichia kudriavzevii [18]): 5.9 µg/mL
MIC (Pichia kudriavzevii [10]): 5.9 µg/mL
MIC (Candida albicans [11]): 1.48 µg/mL
MIC (Clavispora lusitaniae [12]): 0.86 µg/mL
MIC50 (Clavispora lusitaniae [12]): 0.75 µg/mL
MIC90 (Clavispora lusitaniae [12]): 1.48 µg/mL
MIC [13]: 1.48 µg/mL
